Measurements published in ChEMBL document CHEMBL3112577, “Discovery of novel chiral diazepines as bombesin receptor subtype-3 (BRS-3) agonists with low brain penetration” (Bioorg Med Chem Lett, 2014).
In brackets after ≈: the same amount, converted by molar mass.

Assays:
[1] = target: T1, Bombesin receptor subtype-3 (Mus musculus, UniProt O54798); assay: Agonist activity at mouse BRS-3 expressed in CHOK1 cells after 1 hr by HTRF assay; format: cell-based, CHO-K1
T1 sequence (O54798 whole entry): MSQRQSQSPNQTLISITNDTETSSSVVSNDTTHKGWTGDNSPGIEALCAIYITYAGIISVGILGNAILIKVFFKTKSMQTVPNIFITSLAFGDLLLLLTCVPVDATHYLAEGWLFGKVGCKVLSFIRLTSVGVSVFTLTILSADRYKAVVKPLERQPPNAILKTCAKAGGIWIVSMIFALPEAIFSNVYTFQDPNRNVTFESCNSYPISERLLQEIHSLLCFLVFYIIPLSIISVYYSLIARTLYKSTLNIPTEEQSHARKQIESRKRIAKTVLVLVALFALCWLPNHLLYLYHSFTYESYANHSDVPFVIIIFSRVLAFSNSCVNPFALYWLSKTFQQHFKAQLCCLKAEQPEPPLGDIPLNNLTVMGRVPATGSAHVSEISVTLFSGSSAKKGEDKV
Outline: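 CHO-K1 cells stably expressing mouse BRS-3 were plated at 200,000 cells/well and grown 24 h at 37 °C in CO₂. Compounds in HAM with 0.1% BSA plus 20 mM LiCl were added for 1 h at 37 °C. IP1 was detected by HTRF with d2-IP1 and cryptate anti-IP1 antibody after overnight at 4 °C in the dark, read as the 665/620 nm ratio and converted with on-plate IP1 standards. EC50 came from a nonlinear curve fit, averaged over at least 3 runs.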

[2] = target: T2, Bombesin receptor subtype-3 (Homo sapiens, UniProt P32247); assay: Agonist activity at human BRS-3 expressed in CHOK1 cells after 1 hr by HTRF assay; format: cell-based, CHO-K1
T2 sequence (P32247 whole entry): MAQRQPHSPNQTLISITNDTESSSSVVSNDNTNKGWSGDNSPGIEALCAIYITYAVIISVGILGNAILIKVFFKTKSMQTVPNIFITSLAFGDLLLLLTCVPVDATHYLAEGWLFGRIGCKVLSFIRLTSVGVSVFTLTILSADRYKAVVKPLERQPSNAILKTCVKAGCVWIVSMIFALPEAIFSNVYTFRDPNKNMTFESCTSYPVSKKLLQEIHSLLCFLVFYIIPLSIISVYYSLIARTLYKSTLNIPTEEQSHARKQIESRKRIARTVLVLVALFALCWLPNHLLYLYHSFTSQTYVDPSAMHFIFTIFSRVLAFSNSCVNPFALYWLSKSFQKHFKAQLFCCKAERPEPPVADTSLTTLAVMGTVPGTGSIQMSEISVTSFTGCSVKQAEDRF

[3] = Octanol-phosphate buffered saline distribution coefficient, log D of the compound at pH 7.4; format: physicochemical
Outline: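 LogD was measured as partitioning between 1-octanol and phosphate-buffered saline at pH 7.4.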

[4] = Ratio of drug level in brain to plasma of mouse at 30 mg/kg, po after 2.5 hrs; format: ADME, organism-based; set-up: dose 30 mg/kg, route oral
Outline: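 Mice given a single oral dose of 30 mg/kg. Brain and plasma concentrations were measured 2.5 h after dosing, and Kp brain was taken as the brain-to-plasma concentration ratio.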

[5] = Half life in mouse at 10 mg/kg, po; format: ADME, organism-based; set-up: dose 10 mg/kg, route oral; settings: in vivo
Outline: (§1)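 Two mice per compound given 10 mg/kg orally in DMA/PG/(20%HPbCD/saline) 10/10/80; values are the average of the 2 mice.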

[6] = Metabolic stability in mouse liver microsomes assessed as compound remaining after 0.5 hrs; format: ADME, Microsome; settings: read-out: Stability
Outline: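 Compound was incubated 0.5 h with mouse liver microsomes and the percentage of parent remaining was reported.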

[7] = AUC in mouse at 10 mg/kg, po; format: ADME, organism-based; set-up: dose 10 mg/kg, route oral; settings: plasma; outline: as §1
[8] = Cmax in mouse at 10 mg/kg, po; format: ADME, organism-based; set-up: dose 10 mg/kg, route oral; settings: in vivo; outline: as §1
[9] = Fraction unbound in mouse plasma; format: ADME, cell-free
[10] = Solubility of the compound in JP1; format: physicochemical
[11] = Solubility of the compound in JP2; format: physicochemical

Structure (SMILES) | EC50 [1] | EC50 [2] | logD [3] | further results
CC(C)Oc1cccc(CC(=O)N2CCNc3nc(C(F)(F)F)ccc3C2)c1 | 569 nM | 381 nM |  | 
CC(C)(C)COc1cccc(CC(=O)N2CCNc3nc(C(F)(F)F)ccc3C2)c1 | 121 nM | 199 nM |  | 
COc1cccc(CC(=O)N2CCNc3nc(C(F)(F)F)ccc3C2)c1 | 1780 nM | 2040 nM |  | 
CC(C)COc1cccc(CC(=O)N2CCNc3nc(C(F)(F)F)ccc3[C@H]2CC(=O)O)c1 | 62 nM | 17 nM | 0.9 | Kp at 2.5 h [4]: 0.043; half-life [5]: 3.7 h; remaining at 0.5 h [6]: 70%; AUC [7]: 390 ng·h/mL; Cmax [8]: 360 ng/mL; fraction unbound [9]: 0.033; solubility [10]: 40 µg/mL (≈ 85.9 µM); solubility [11]: 810 µg/mL (≈ 1740 µM)
O=C(Cc1cccc(OC2CCCC2)c1)N1CCNc2nc(C(F)(F)F)ccc2C1 | 100 nM | 41 nM |  | 
CC(C)COc1cccc(CC(=O)N2CCNc3nc(C(F)(F)F)ccc3C2)c1 | 62 nM | 70 nM | 4.3 | 
O=C(O)C1c2ccc(C(F)(F)F)nc2NCCN1C(=O)Cc1cccc(Oc2ccccc2)c1 (stereo not given) | 2260 nM | 1560 nM |  | 
CC(C)(C)c1ccc(CC(=O)N2Cc3ccc(C(F)(F)F)nc3Nc3ccccc32)cc1 | 227 nM | 48 nM |  | 
CCCCOc1cccc(CC(=O)N2CCNc3nc(C(F)(F)F)ccc3C2)c1 | 52 nM | 59 nM |  | 
O=C(Cc1cccc(Oc2ccccn2)c1)N1CCNc2nc(C(F)(F)F)ccc2C1 | 244 nM | 254 nM | 3.2 | 
O=C(Nc1cccc(Oc2ccccc2)c1)N1CCNc2nc(C(F)(F)F)ccc2C1 | 1380 nM | 4380 nM |  | 
O=C(Cc1ccc(Oc2ccccc2)cc1)N1Cc2ccc(C(F)(F)F)nc2Nc2ccccc21 | > 10000 nM | 368 nM |  | 
CCOc1cccc(CC(=O)N2CCNc3nc(C(F)(F)F)ccc3C2)c1 | 1210 nM | 2050 nM |  | 
O=C(Cc1cccc(Oc2ccncc2)c1)N1CCNc2nc(C(F)(F)F)ccc2C1 | 621 nM | 977 nM | 3.3 | 
O=C(O)C[C@H]1c2ccc(C(F)(F)F)nc2NCCN1C(=O)Cc1cccc(Oc2ccccc2)c1 | 3120 nM | 2070 nM | 1.2 | 
CC(=O)N1Cc2ccccc2N(Cc2ccccc2)CC1C(C)C (stereo not given) | 256 nM | 916 nM |  | 
O=C(Cc1cccc(Oc2cccnc2)c1)N1CCNc2nc(C(F)(F)F)ccc2C1 | 106 nM | 156 nM | 3.2 | 
O=C(Cc1cccc(Oc2ccccc2)c1)N1Cc2ccc(C(F)(F)F)nc2Nc2ccccc21 | 46 nM | 25 nM |  | 
CC(C)(C)c1ccc(C(=O)N2Cc3ccc(C(F)(F)F)nc3Nc3ccccc32)cc1 | > 10000 nM | > 10000 nM |  | 

Now those with a lower EC50 [1], led by results:

EC50 [1] | EC50 [2] | logD [3] | Structure (SMILES) | further results
22 nM | 1.4 nM |  | CC(C)(O)c1nc(-c2cccc3c2N(S(=O)(=O)c2ccc(OC(F)(F)F)cc2)Cc2ccc(C(F)(F)F)nc2N3)no1 | 
19 nM | 12 nM | 4.1 | O=C(Cc1cccc(Oc2ccccc2)c1)N1CCNc2nc(C(F)(F)F)ccc2C1CO (stereo not given) | 
12.2 nM | 8.5 nM | 4.5 | O=C(Cc1cccc(Oc2ccccc2)c1)N1CCNc2nc(C(F)(F)F)ccc2C1 | Kp at 2.5 h [4]: 0.72; half-life [5]: 0.82 h; remaining at 0.5 h [6]: 0.7%; AUC [7]: 41 ng·h/mL; Cmax [8]: 60 ng/mL; fraction unbound [9]: 0.0067; solubility [10]: 11 µg/mL (≈ 25.7 µM); solubility [11]: 5.1 µg/mL (≈ 11.9 µM)
8.7 nM | 6.8 nM | 4.8 | O=C(Cc1cccc(Oc2cccc(F)c2)c1)N1CCNc2nc(C(F)(F)F)ccc2C1 | 
11 nM | 11 nM |  | O=C(Cc1cccc(Oc2ccccc2)c1)N1CCNc2nc(C(F)(F)F)ccc2C1CCO (stereo not given) | 
8.7 nM | 8.1 nM | 4.4 | O=C(Cc1cccc(OC2CCCCC2)c1)N1CCNc2nc(C(F)(F)F)ccc2C1 | 
2.7 nM | 1.7 nM | 1.2 | O=C(O)C[C@@H]1c2ccc(C(F)(F)F)nc2NCCN1C(=O)Cc1cccc(Oc2ccc(F)cc2)c1 | 
1 nM | 1.3 nM | > 4.8 | Cc1ccc(Oc2cccc(CC(=O)N3CCNc4nc(C(F)(F)F)ccc4C3)c2)cc1 | 
3.5 nM | 1.7 nM | 0.3 | Cc1ccc(Oc2cccc(CC(=O)N3CCNc4nc(C(F)(F)F)ccc4[C@H]3CC(=O)O)c2)cn1 | Kp at 2.5 h [4]: 0.002; half-life [5]: 2.6 h; remaining at 0.5 h [6]: 94%; AUC [7]: 200 ng·h/mL; Cmax [8]: 90 ng/mL; fraction unbound [9]: 0.046; solubility [10]: 960 µg/mL (≈ 1920 µM); solubility [11]: 950 µg/mL (≈ 1900 µM)
2.7 nM | 3.6 nM | 4.6 | O=C(Cc1cccc(Oc2ccc(F)cc2)c1)N1CCNc2nc(C(F)(F)F)ccc2C1 | 
15 nM | 13 nM | 1.2 | O=C(O)CC1c2ccc(C(F)(F)F)nc2NCCN1C(=O)Cc1cccc(Oc2ccccc2)c1 (stereo not given) | 
34 nM | 131 nM |  | CC(C)C1CN(Cc2ccccc2)c2ccccc2CN1C(=O)Nc1cccc(N2CCOCC2)c1 (stereo not given) | 
2.8 nM | 9.5 nM | 3.6 | Cc1ccc(Oc2cccc(CC(=O)N3CCNc4nc(C(F)(F)F)ccc4C3)c2)cn1 | 
3.5 nM | 6.9 nM | 4.5 | O=C(Cc1cccc(Oc2ccccc2F)c1)N1CCNc2nc(C(F)(F)F)ccc2C1 | 
3.4 nM | 1.6 nM | 1.2 | O=C(O)C[C@@H]1c2ccc(C(F)(F)F)nc2NCCN1C(=O)Cc1cccc(Oc2ccccc2)c1 | 
